# The list is not random: actives were taken first. Their share in the collection is about 2.2%.
# TCR CD3 inh: inhibitors of human TCR-CD3 interaction | TAMRA-labeled TCR probe fluorescence, biochemical | inhibition, % at 9.4 µM | 0.37% of 360,000 active; in the data active = inhibition above about 19%;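 also: recombinant mutant TCR 2C K166C tagged with TAMRA read by polarization; 0% = receptor in buffer alone and 100% = receptor with positive control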
# mABHD4 FP: inhibits mouse alpha/beta hydrolase domain 4. inhibition, % at 8.92 µM. purified mABHD4, FP-Rh probe fluorescence polarization. 0.54% of 370,000 active. AID 720543;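 active = inhibition exceeding the mean over every tested compound plus 3 SD, cut at about 30% in these data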;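 also: 0% = plate median of compound wells and 100% = S159A mutant with DMSO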
#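 system = mouse ABHD4 enzyme, wild type | medium = HEPES pH 7.0, NaCl, Pluronic buffer | also added = FP-Rh probe | incubation = Enzyme–compound pre-incubation 45 min, then probe 60 min, both 25 °C | technique = fluorescence polarization, excitation 525 nm, emission 598 nm, BODIPY TMR filters | controls = S159A mutant high control, sample median low control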
# TDP2 absorb: TDP2 (human) inhibition, absorbance primary screen; O95551; recombinant TDP2, T5PNP hydrolysis, p-nitrophenol absorbance 415 nm; inhibition, % at 12.8 µM; 0.34% of 370,000 active;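 active = inhibition above the mean of all tested compounds plus 3 SD, set per campaign, cut at about 25% in these data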;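 also: 0% = DMSO with enzyme and 100% = buffer with substrate but no TDP2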
#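 Evaluation: % inhibition relative to enzyme-containing and enzyme-free wells. Material: recombinant human TDP2. Benchmarks: enzyme-free and DMSO wells. Timing: enzyme reaction with compound for 2 h at 37 °C. Compound dosing: 12.8 µM only. Measured by: p-Nitrophenol epi absorbance. Reagent: T5PNP substrate at 5 mM, a TopII-DNA adduct mimic. Replication: single well per compound.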
# HTRA1 inh: inhibitors of human serine peptidase HTRA1; recombinant HTRA1, FP-rhodamine activity-based probe, fluorescence polarization; 0.5% of 340,000 active; inhibition, % at 5.96 µM; in the data active = inhibition above about 36%;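 also: 0% = enzyme with DMSO and 100% = wells lacking enzyme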
# Target sequence (Q92743 whole entry, looked up): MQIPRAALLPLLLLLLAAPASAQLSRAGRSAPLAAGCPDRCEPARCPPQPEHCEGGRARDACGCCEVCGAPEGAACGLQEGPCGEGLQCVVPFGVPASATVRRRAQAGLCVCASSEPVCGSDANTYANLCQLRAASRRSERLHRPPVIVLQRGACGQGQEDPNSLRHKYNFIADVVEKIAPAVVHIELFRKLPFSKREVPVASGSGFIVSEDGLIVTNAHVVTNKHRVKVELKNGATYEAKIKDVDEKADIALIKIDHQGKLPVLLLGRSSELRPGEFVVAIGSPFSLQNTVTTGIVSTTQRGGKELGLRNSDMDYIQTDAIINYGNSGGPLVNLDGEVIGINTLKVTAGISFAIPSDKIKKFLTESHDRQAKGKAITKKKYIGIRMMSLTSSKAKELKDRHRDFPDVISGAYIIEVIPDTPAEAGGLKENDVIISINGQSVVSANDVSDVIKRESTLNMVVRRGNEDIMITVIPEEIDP
# SIAE inh: human SIAE inhibition, primary screen. Q9HAT2. SIAE FP-Rh probe binding, fluorescence polarization. inhibition, % at 9.66 µM. 0.69% of 370,000 active. AID 1053197;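 active = inhibition above a cutoff: mean of compounds within the control limits plus 3 SD of those, cut at about 17% in these data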;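 also: 0% = plate median of compound wells and 100% = probe without SIAE protein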
# LEDGF integ inh: blocks HIV-1 LEDGF/p75-dependent DNA integration | inhibition, % at 3.7 µM | 0.64% of 370,000 active | AID 743269 | TR-FRET IN-LEDGF/p75 DNA integration, Eu/Cy5;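 active = inhibition above the screen-wide mean plus 3 SD, cut at about 13% in these data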;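 also: signal is the Cy5 over europium emission ratio at 671 and 618 nm; 0% = plate median of compound wells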
# HTRA1 inh conf: HTRA1 (human) inhibition, confirmation | AID 540248 | recombinant HTRA1, FP-rhodamine activity-based probe, fluorescence polarization | inhibition, % at 5.96 µM | shares compounds with HTRA1 inh | 66% of 1,600 active;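 active = mean inhibition over three repeats above a set limit taken from the earlier primary screen, cut at about 37% in these data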;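 also: 0% = HTRA1 with DMSO and 100% = wells lacking HTRA1; inhibitors block probe binding so polarization drops and inhibition rises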
# * hit, by the source's call; . = no result shown; + = active, no number.
SMILES,TCR CD3 inh,mABHD4 FP,TDP2 absorb,HTRA1 inh,SIAE inh,LEDGF integ inh,HTRA1 inh conf
O=C(CSc1nnc(SCc2cccc3ccccc23)s1)Nc1ccc(S(=O)(=O)Nc2nccs2)cc1,.,-89.7,-17.6,.,-86.8,4.9,.
Cc1ccc(S(=O)(=O)Nc2ccc3oc(=O)sc3c2)c(C)c1,-1.4,-20.5,1.0,36.9*,-13.5,-1.0,0.6
O=C1C=C(Nc2ccc(O)cc2)C(=O)c2ccccc21,2.5,14.2,5.7,37.4*,7.4,-5.0,30.1
Cc1cc(C)c(S(=O)(=O)N2CCN(C(=O)CC(C)n3nc(C)nc3C)CC2)c(C)c1 (configuration not stated),-1.6,1.8,-4.3,-2.3,-0.3,-0.3,.
Cc1cc(C)c(S(=O)(=O)/N=C2\C=C(Nc3ccc(C(=O)O)cc3)C(=O)c3ccccc32)c(C)c1,2.6,71.1*,84.0*,59.7*,18.3*,42.5*,52.2*
COc1ccc(C)cc1Nc1nc(-c2c[nH]c3ccccc23)cs1,-0.7,5.0,-2.7,42.9*,8.4,2.7,12.4
CCn1c(/C=C/c2ccc(O)c(O)c2)nc2ccccc2c1=O,13.6,27.4,-10.1,58.5*,-7.1,4.7,112.1*
O=C(N/N=C/c1ccc([N+](=O)[O-])s1)c1cccc(Br)c1,3.8,11.7,-11.9,44.9*,-1.8,-0.3,45.5*
CCCCC(=O)NC(c1cccs1)c1cc(Cl)c2cccnc2c1O (configuration not stated),-3.9,8.6,-5.6,54.8*,13.8,-1.3,54.9*
N/C(Cc1ccc(Cl)c(Cl)c1)=N\OC(=O)c1ccc(Br)o1,-4.0,-3.4,8.7,+,-5.5,-4.2,-5.3
Cc1nc(N)sc1-c1csc(Nc2ccc(Cl)cn2)n1,-1.3,20.1,13.4,42.0*,14.6,-3.3,37.4*
Cc1ccc(Cl)cc1NC(=O)N(C)CCOC(=O)Nc1cccc(Cl)c1,-6.5,-16.4,5.5,.,1.5,0.0,.
C/C(=N\Nc1nc(-c2cc(C)ccc2C)cs1)c1cc2c(ccc3ccccc32)oc1=O,-2.8,14.6,7.3,52.7*,-0.9,6.0,11.7
COc1ccc(NC(=O)C2C(c3ccc4c(c3)OCO4)=Nc3ccccc3N2C(C)=O)cc1 (configuration not stated),1.1,5.1,-3.6,.,5.5,-0.5,.
COC(=O)[C@]12C[C@H](CC(=O)NCc3ccc(OC)c(OC)c3)C(=O)N(Cc3ccco3)C1=C[C@H](C1CCCC1)O[C@@H]2C,.,8.9,3.1,.,-0.4,-0.6,.
COc1cc(C(=S)N2CCN(c3ccccc3Cl)CC2)cc(O)c1O,16.1,23.6,-5.9,51.4*,2.2,0.2,83.6*
c1ccc(N2CCN(c3nc(-c4ccccn4)nc4ccccc34)CC2)cc1,-1.2,6.5,-5.8,40.2*,-1.4,3.4,27.6
Cc1cccc(NC(=S)N/N=C/c2ccc([N+](=O)[O-])s2)c1,-9.3,-2.9,-8.9,59.5*,10.0,3.8,67.0*
O=C(Nc1nc2ccccc2[nH]1)C1CC1,-3.5,7.1,6.3,3.3,-4.5,-4.1,.
CCOC(=O)C1CCCN(C(=O)C2c3ccccc3Oc3ccccc32)C1 (configuration not stated),5.0,12.1,-4.6,52.9*,4.5,-4.0,-7.6
Cc1ccc(Nc2nc(-c3sc(N)nc3C)cs2)cc1,-1.6,15.8,1.4,49.9*,6.4,6.9,30.7
Cc1oc(-c2ccc(F)cc2)cc1-c1nn2c(-c3ccco3)nnc2s1,-2.0,18.4,2.4,.,-3.2,4.9,.
Cc1cc(C)c(S(=O)(=O)/N=C2/C=C(SCC(=O)O)C(=O)c3ccccc32)cc1C,.,.,.,54.3*,.,.,35.5
CN(CC(=O)Nc1ccccc1Br)C(=O)c1cc([N+](=O)[O-])ccc1N1CCOCC1,-1.9,-5.3,-28.0,91.7*,-14.6,5.8,-2.4
CC(C)C(=O)OCC(=O)Nc1ccc(N=Nc2ccccc2)cc1,-1.3,1.1,-13.6,39.0*,1.9,1.0,49.0*
SMILES,TCR CD3 inh,mABHD4 FP,TDP2 absorb,HTRA1 inh,SIAE inh,LEDGF integ inh,HTRA1 inh conf
O=[N+]([O-])c1ccc(N/N=C/c2cccc(O)c2O)c(S(=O)(=O)N2CCOCC2)c1,-10.9,24.1,-38.9,58.5*,10.9,8.7,54.1*
Cc1cc(SCC(=O)N/N=C/c2ccc(O)c(O)c2O)c(C)cc1Br,10.8,50.4*,-2.8,62.4*,34.9*,1.2,67.4*
OCCN(CCO)c1ccc(C(c2ccccc2Cl)c2ccc(N(CCO)CCO)cc2Cl)c(Cl)c1,.,.,.,43.7*,.,.,60.9*
CC(=O)N1CCN(CC(=O)Nc2ccccc2C(=O)Nc2ccccc2)CC1,-1.4,4.3,-5.8,1.3,-6.6,2.9,.
c1ccc2c(c1)NCC1CCCN21 (configuration not stated),0.9,21.9,5.7,43.7*,11.6,-2.0,18.4
CCCC(=O)N1CCC[C@]2(CC[C@H](CCC(=O)OCC)O2)C1,.,-3.7,-1.9,.,-1.1,-0.2,.
Cc1cc(Nc2cccc(Br)c2)cc(=O)n1-c1cccc(Br)c1,-7.2,-7.9,-8.9,.,-5.8,2.7,.
COc1ccc(CCN(Cc2cccs2)S(=O)(=O)c2ccc(F)cc2)cc1OC,.,-19.2,-15.7,.,-12.2,5.5,.
COc1ccc(-c2nnc(-c3cccs3)o2)cc1OC,-3.4,2.3,-0.3,2.2,0.1,-0.2,.
CCC(CC)C(=O)N(C)c1c(C)nc2c(OCc3ccc(C(F)(F)F)cc3)cccn12,7.0,1.6,3.0,.,-5.1,-1.1,.
O=C(O)c1ccccc1/C=N/Nc1ccc(S(=O)(=O)N2CCCC2)cc1[N+](=O)[O-],4.5,2.3,12.4,-2.7,0.8,-1.4,.
O=C(CCCCl)NC1=NN(c2ccccc2)C(=O)C1,-2.1,8.6,15.1,11.0,6.8,-0.5,.
c1ccc(-c2cc3nc(NCC4CC4)nc(NCC4CCCCC4)c3s2)cc1,1.7,13.9,-10.3,.,4.8,-1.6,.
CC1CCN(S(=O)(=O)c2cccc(C(=O)Nc3nncs3)c2)CC1,3.3,-1.9,4.9,-1.5,2.3,-0.6,.
O=C(N[C@H](Cc1ccccc1)C(=O)NCCN1CCOCC1)[C@H]1O[C@@H](n2ccc(=O)[nH]c2=O)[C@H](O)[C@@H]1O,6.6,0.6,2.8,.,-4.8,-5.4,.
CC(C)N(C)S(=O)(=O)c1ccc(NC(=O)CSC(=S)N2CCCC2)cc1,-3.8,-4.9,-7.1,-6.2,-0.3,13.0,.
O=[N+]([O-])c1ccc(/C=N/Nc2ccc3ccccc3c2)o1,-60.6,0.4,10.8,36.9*,8.0,1.3,15.8
O=C(O)C1Nc2c(Cl)cc(Cl)cc2C2C=CCC12 (configuration not stated),.,.,.,55.1*,.,.,49.4*
CCc1ccc(S(=O)(=O)/N=C2\C=C(Nc3ccc(O)cc3)C(=O)c3ccccc32)cc1,.,.,.,78.5*,.,.,80.3*
O=C(O)C1Nc2ccc(Br)cc2C2C=CCC12 (configuration not stated),.,.,.,74.7*,.,.,68.8*
